# Most compounds without a hit are left out; they make up all but 7.9% or so of the library.
# SF-1 act = activators of human SF-1, primary screen, cell-based, CHO-K1, Gal4-SF-1 LBD, luciferase luminescence | activation, % at 10 µM | AID 522, 2006 | CHO-K1 Gal4-SF-1 LBD luciferase reporter; % increase over DMSO SF-1-specific signal | Steroidogenic factor 1 (Homo sapiens), Q13285 | actives 1.9% (n = 65,000);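 active means activation above the mean activation of all tested compounds plus 3 SD, cut at about 50% in these data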
#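 Assay system: CHO-K1 cells co-transfected with Gal4 DBD–human SF-1 LBD, 5xGal4 luciferase reporter; doses: 10 µM only; incubation: 20 h compound exposure at 37 °C after 1 h cell settling; signal: luciferase light emission; evaluation: percent activation versus DMSO; repeats: one test per compound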
# HEK293 NFkB inh = inhibitors of PMA/ionomycin-induced NF-kB reporter, primary screen, antigen receptor NF-kB inhibitor project, cell-based, HEK-293 luciferase reporter, luminescence. HEK-293 NF-kB luciferase reporter. inhibition, % at 3 µM. actives 0.21% (n = 62,000);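 active means inhibition above the mean of all tested compounds plus 3 SD, cut at about 40% in these data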;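 further: 0% = stimulated DMSO wells and 100% = 10 µM reference inhibitor 5653914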
#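 Material: HEK-293 cells with stable firefly luciferase reporter driven by four HIV NF-kB elements / Also added: PMA plus ionomycin mix as NF-kB-activating stimulus / Compound dosing: 3 µM once, 0.30% DMSO / Times: 1 h pretreatment, 16 h stimulation, 37 °C / Signal: luminescence / Evaluation: per-plate % inhibition versus controls / Benchmarks: DMSO and 10 µM reference inhibitor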
# RORA act = activators of orphan receptor RORA, primary screen, cell-based, luminescence; Nuclear receptor ROR-alpha (Homo sapiens), P35398; CHO-K1 Gal4-RORA LBD luciferase reporter; percent increase over mock-subtracted basal signal; activation, % at 10 µM; actives 1.5% (n = 65,000); AID 560, 2006;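 active means activation above the mean of all tested compounds plus 3 SD, cut at about 49% in these data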;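 further: 0% = DMSO-treated RORA cells and 100% = added signal equal to DMSO minus mock-transfected cells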
# D1 allo mod = D1 CRE-luciferase signal change, two-sided – cell-based, HEK293 D1, dopamine EC30, D1 allosteric modulator project, primary screen; D(1A) dopamine receptor (Homo sapiens), P21728; dopamine EC30 potentiation; actives deviate in either direction; B-score at 10 µM; actives 5.9% (n = 58,000);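 active means luminescence count or its row- and column-corrected plate score outside the 99.7% band of the plate's sample wells, on either side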
# Target sequence (P21728 whole entry, looked up): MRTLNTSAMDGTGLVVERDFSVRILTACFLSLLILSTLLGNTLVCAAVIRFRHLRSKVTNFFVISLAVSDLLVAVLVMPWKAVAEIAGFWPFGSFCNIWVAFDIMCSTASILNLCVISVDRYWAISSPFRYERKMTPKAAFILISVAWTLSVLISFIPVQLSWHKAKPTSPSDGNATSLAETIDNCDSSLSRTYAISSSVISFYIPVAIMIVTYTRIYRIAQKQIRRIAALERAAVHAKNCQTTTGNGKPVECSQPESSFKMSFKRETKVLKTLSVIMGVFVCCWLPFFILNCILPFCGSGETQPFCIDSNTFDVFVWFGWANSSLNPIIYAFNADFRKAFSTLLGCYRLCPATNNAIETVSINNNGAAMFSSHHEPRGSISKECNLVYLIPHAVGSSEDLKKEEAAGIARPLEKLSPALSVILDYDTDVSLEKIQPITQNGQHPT
# JNK3 inh = JNK3 kinase activity inhibitors, primary screen, biochemical, human, purified enzyme; actives 0.61% (n = 60,000); HTS; inhibition, % at 8 µM; in the data active means inhibition above about 17%;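 further: 0% = DMSO and 100% = reference inhibitor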
# * hit, by the source's call; · = not tested or not shown.
SMILES,SF-1 act,HEK293 NFkB inh,RORA act,D1 allo mod,JNK3 inh
Cc1ccccc1C(=O)Nc1ccc2c(c1)OCO2,-27.4,-32.0,0.7,-4.3*,-5.9
COCCn1c(SCC(=O)OCc2ccccc2)nc2c1c(=O)[nH]c(=O)n2C,7.3,6.2,3.5,·,-2.0
c1ccn2c(CNc3ncnc4sccc34)nnc2c1,6.6,12.3,1.8,0.0237,-3.8
O=C(O)Cn1c(-c2cscn2)nc2ccccc21,-20.2,0.9,-15.4,-0.121,6.0
O=C(CCC1COc2ccccc2O1)NCC1COc2ccccc2O1 (stereo not given),-3.9,2.1,-18.2,-0.122,4.1
O=C(Nc1nccs1)c1ccc(Br)o1,64.7*,-5.9,23.6,·,18.1*
c1csc(-c2ncc3ccccn23)c1,11.5,3.5,-0.9,-3.8*,11.8
Oc1oc(-c2ccco2)nc1C=Nc1cccc(Cl)c1,-3.5,·,-16.2,·,-0.9
O=C(c1cccc(Cl)c1)N1CCN(Cc2ccccc2F)CC1,23.3,-2.8,-13.6,0.768,3.5
COC(=O)c1cccc2c1-c1ccccc1/C2=N/O,9.7,-2.5,-8.1,-0.268,53.5*
c1ccc2nc(-c3nc4ccccc4[nH]3)ccc2c1,-67.2,13.0,-66.5,-4.78*,4.2
COc1ccc(OCCOC(=O)Nc2ccccc2)cc1,2.3,0.7,1.5,0.748,4.1
CC1CCc2c(sc(NC(=O)c3noc4c3CCCC4)c2C(N)=O)C1 (stereo not given),49.9*,-57.7,100.8*,-0.646,2.2
COc1ccc(CCC(=O)Nc2ccc3c(c2)OCCO3)cc1,-12.7,3.8,55.7*,0.408,1.7
CSc1nnc(-c2cc3ccccc3cc2O)n1C,-12.7,-18.5,40.9,1.1,·
Cc1oc(C(C)(C)C)cc1C(=O)Nc1ccc2c(c1)OCCO2,57.0*,-20.4,63.5*,·,3.4
COc1ccccc1OCC(O)Cn1c(=N)n(CCN2CCCCC2)c2ccccc21 (stereo not given),13.1,15.1,-5.0,-2.54*,·
CCn1c(SCC(=O)Nc2ccc(C(C)=O)cc2)nc2ccccc21,64.8*,10.5,61.8*,-0.385,-2.2
Cc1ccc(-c2nn(CC(=O)NCCN3CCOCC3)c(=O)c3ccccc23)cc1,5.6,5.0,1.6,-0.0353,4.7
Nc1c(C(O)(C(F)(F)F)C(F)(F)F)ccc2ccccc12,15.9,13.2,7.5,-0.00263,-9.2
Cc1ccc(C(=O)OCc2cc3ccccc3[nH]c2=O)cc1,25.8,24.1,21.7,-0.127,28.3*
CC(C)OP(C)(=O)CN1CCN(CP(C)(=O)OC(C)C)CC1 (stereo not given),4.5,-1.2,-12.4,·,-1.9
c1csc(-c2nnsc2-c2nc3ccccc3[nH]2)c1,20.8,17.6,9.5,0.204,-1.2
COc1ccccc1NC=C1C(=O)OC(C)(C)OC1=O,21.7,-11.0,-1.3,1.06,3.4
CC(OC(=O)c1cccc(NS(C)(=O)=O)c1)C(=O)Nc1ccc(N2CCOCC2)cc1 (stereo not given),-2.1,9.4,-15.4,1.04,4.8
SMILES,SF-1 act,HEK293 NFkB inh,RORA act,D1 allo mod,JNK3 inh
COc1ccc(C2CC(=O)c3c([nH]c(C(=O)OC(C)C)c3C)C2)cc1OC (stereo not given),-3.8,10.8,8.1,-1.06,·
O=C(NCC1CCCO1)c1ccc(N2CCCCC2)nc1 (stereo not given),12.1,3.8,14.0,0.593,-8.8
Cc1cccc(N2CCN(C(=O)C3CCN(S(=O)(=O)c4cccc5cccnc45)CC3)CC2C)c1 (stereo not given),8.5,13.7,15.2,-3.8*,1.6
CCCCn1c(SCc2c(C)noc2C)nc2cc(S(N)(=O)=O)ccc21,-37.4,41.7*,-16.1,·,-15.3
CC(Sc1nnc(-c2ccc(Cl)cc2)n1C)C(N)=O (stereo not given),3.7,6.0,13.3,0.0843,-6.6
COCC(=O)Nc1nc2ccc(C)cc2s1,15.7,-34.3,-3.6,-4.95*,-1.0
CCn1c(=N)n(CCO)c2ccccc21,-2.3,1.0,24.9,-4.09*,-2.7
Cc1ccc2oc(=O)c3cnn(CC(=O)NC4CCCCC4C)c3c2c1 (stereo not given),-13.8,-3.4,2.4,·,-2.4
O=C(CN1CCOCC1)Nc1ccc(-c2nc3ccccc3[nH]2)cc1,52.2*,-9.2,37.5,·,-4.9
O=C(Nc1ccc2c(c1)nc1n2CCSC1)c1ccccc1,18.7,-6.2,-25.1,-3.7*,-0.9
CCOC(=O)c1c(=O)n(O)c2ccc(C)cc2[n+]1[O-],-11.3,7.1,-13.0,0.627,-10.1
O=c1c(-c2ccccc2)n[nH]c2ccccc12,75.3*,-28.9,31.1,-2.22,2.3
CCCCCC(=O)Nc1ccc(N2CCN(CC)CC2)c(Cl)c1,31.8,1.8,47.7,-4.6*,3.4
O=C1CN(C(=O)c2ccccc2F)c2ccccc2N1,5.0,-3.5,-16.1,-0.179,-2.4
O=S(=O)(N1CCCCC1)n1c(Cc2ccccc2)nc2ccccc21,1.6,12.7,-9.5,3.38,-4.2
Fc1ccc2c(Cl)c(-c3nnc(-c4cccs4)o3)sc2c1,36.5,-37.8,25.2,-6.36*,6.1
Cc1nc2nc(-c3cccs3)cn2nc1C,22.9,-25.2,53.2*,-1.33,4.2
Cn1c(NC(=O)CCC2CCCCC2)cc(=O)n(C)c1=O,91.6*,-24.8,38.1,1.03,-3.3
N/C(=N\O)c1ccc(NC(=O)c2cccs2)cc1,52.4*,-20.3,35.5,-0.278,13.3
NC(=O)C1(N2CCCCC2)CCN(C(=O)CSc2nc(C(F)(F)F)cc(=O)[nH]2)CC1,0.0,12.2,-19.0,0.0959,-0.3
Nc1nc(Nc2cccc(F)c2)nc2ccccc12,67.3*,-11.6,46.8,-2.72,·
CCN1CCN(Cc2ccc(NC(=O)Nc3ccccc3Cl)cc2)CC1,30.6,-21.8,24.2,-3.34*,5.0
S=C(c1ccc(-c2ccc(Cl)c(Cl)c2)o1)N1CCOCC1,44.4,-25.4,44.8,-1.33,-1.8
c1ccc(-c2noc(-c3ccc4c(c3)OCO4)n2)nc1,-74.8,41.2*,-77.5,-8.26*,5.4
Nc1nnc(SCc2ccccc2F)n1-c1ccccc1,-5.0,11.6,-10.6,0.187,1.0
SMILES,SF-1 act,HEK293 NFkB inh,RORA act,D1 allo mod,JNK3 inh
O=c1c2ccccc2nc(-c2ccccc2)n1Cc1ccco1,1.3,15.8,-0.3,1.67,0.7
CCOC(=O)C1CCN(c2c(NCc3ccc(C(=O)NC(C)CC)cc3)c(=O)c2=O)CC1 (stereo not given),19.1,-1.1,1.3,-3.21*,3.4
CC(=O)c1ccccc1OCCCN1CCCCC1,0.8,13.0,-5.5,-4.44*,-1.7
CCCc1cc(=O)[nH]c(Nc2ccc(OC)c(Cl)c2)n1,0.0,0.3,-6.3,0.0697,1.2
CCOC(=O)CSc1nnc(CNC(=O)c2cccs2)n1-c1cc(C)ccc1C,12.2,9.4,11.0,0.0422,2.9
Cc1cccc(-n2ncc3c(N4CC(C)CC(C)C4)ncnc32)c1 (stereo not given),50.7*,-20.2,46.9,-0.917,0.7
